Source: ChEMBL document CHEMBL1124197, “3-[1-(2-Benzoxazolyl)hydrazino]propanenitrile derivatives: inhibitors of immune complex induced inflammation” (1988)
Calls of active or inactive are those of the source. The rule behind the calls is not given here.

Species: Rattus norvegicus
Assay: Inhibition of pleural reverse passive Arthus reactions (exudate white blood cells (WBC))
Assay type: functional
Procedure, shortened: (§1)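 Fasted male rats were given BSA intravenously, then about 1 h later rabbit anti-BSA intrapleurally. Oral dosing was 30 min before the challenge. After 4 h the rats were killed and pleural exudate fluid volume and white blood cell accumulation were determined. ED50 with 95% confidence limits came from least-squares regression.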

| Compound | ED50 |
| --- | --- |
| N#CCCN(N)c1nc2cc(C(F)(F)F)ccc2o1 | 92 µmol/kg |
| COc1ccc2oc(N(N)CCC#N)nc2c1 | 116 µmol/kg |
| Cc1ccc2oc(N(N)CCC#N)nc2c1 | 175 µmol/kg |
| C[C@]12CCC(=O)C=C1CC[C@@H]1[C@@H]2[C@@H](O)C[C@@]2(C)[C@H]1CC[C@]2(O)C(=O)CO [HYDROCORTISONE] | 50 µmol/kg |
| N#CCCN(N)c1nc2ccccc2o1 | 243 µmol/kg |

Species: Rattus norvegicus
Assay: Effect in rat pleural Carrageenan test (exudate white blood cells (WBC))
Assay type: functional

| Compound | ED50 |
| --- | --- |
| C[C@]12CCC(=O)C=C1CC[C@@H]1[C@@H]2[C@@H](O)C[C@@]2(C)[C@H]1CC[C@]2(O)C(=O)CO [HYDROCORTISONE] | 9 µmol/kg |
| N#CCCN(N)c1nc2ccccc2o1 | 171 µmol/kg |

Tested on: Rattus norvegicus
Assay: Effect in rat pleural Carrageenan test (exudate white blood cells (WBC)); No significant effect at 28 umol/kg (Not active)
Assay type: functional, organism-based

| Compound | ED50 |
| --- | --- |
| COc1ccc2c(c1)c(CC(=O)O)c(C)n2C(=O)c1ccc(Cl)cc1 [INDOMETHACIN] | inactive |

Tested on: Rattus norvegicus
Assay: Inhibition of pleural reverse passive Arthus reactions (RPAR) in rat (exudate volume); No significant inhibition at 56 umol/kg (Inactive)
Assay type: functional, organism-based
Procedure, shortened: as §1

| Compound | ED50 |
| --- | --- |
| COc1ccc2c(c1)c(CC(=O)O)c(C)n2C(=O)c1ccc(Cl)cc1 [INDOMETHACIN] | inactive |

Species: Rattus norvegicus
Assay: Effective dose required for 40% inhibition of rat dermal reverse passive Arthus reaction (RPAR)
Assay type: functional
Procedure, shortened: (§2)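 Fasted male rats received BSA intravenously and about 1 h later a challenge of rabbit anti-BSA given intradermally. Compound was dosed orally 30 min before the challenge. Rats were killed 4 h later and dermal lesion size was measured. ED40 with 95% confidence limits came from least-squares regression.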

| Compound | ED40 |
| --- | --- |
| COCCN(N)c1nc2cc(OC)ccc2o1 | 43 µM/kg |
| C#CCCN(N)c1nc2ccccc2o1 | 348 µM/kg |
| Cc1coc(N(N)CCC#N)n1 | 705 µM/kg |
| NC(=O)CCN(N)c1nc2ccccc2o1 | 1009 µM/kg |
| Cc1ccc2oc(N(CCC#N)NC=O)nc2c1 | 168 µM/kg |
| NN(CC[S+]([O-])c1ccccc1)c1nc2ccccc2o1 (stereo not given) | 719 µM/kg |
| CNN(CCC#N)c1nc2ccccc2o1 | 250 µM/kg |
| COCCN(N)c1nc2ccccc2o1 | 300 µM/kg |
| CSc1cc(C(C)(C)C)cc2nc(N(N)CCC#N)oc12 | 801 µM/kg |
| CCc1ccc2oc(N(N)CCC#N)nc2c1 | 330 µM/kg |
| N#CCCN(N)c1nc2cc(C#N)ccc2o1 | 66 µM/kg |
| N#CCCN(N)c1ncco1 | 360 µM/kg |
| Cc1cc(N(N)CCC#N)c2ccccc2n1 | 177 µM/kg |
| N#CCCN(N)c1nccs1 | 390 µM/kg |
| CCN(CC)CCN(N)c1nc2ccccc2o1 | 611 µM/kg |
| [2H]C([2H])(C#N)CN(N)c1nc2ccccc2o1 | 255 µM/kg |
| CCCN(N)c1nc2ccccc2o1 | 400 µM/kg |
| N#CCCN(N)c1nc2cc(C(F)(F)F)ccc2o1 | 26 µM/kg |
| NN(CCCO)c1nc2ccccc2o1 | 576 µM/kg |
| N#CCCN(N)c1ccc(-c2ccccc2)nn1 | 672 µM/kg |
| N#CCCN(NC=O)c1nc2ccccc2o1 | 142 µM/kg |

| Compound | ED40 |
| --- | --- |
| Cc1cc2oc(N(N)CCC#N)nc2c(C)c1C | 139 µM/kg |
| COc1ccc2oc(N(N)CCC#N)nc2c1 | 59 µM/kg |
| N#CCCN(N)c1nc2cc(F)ccc2o1 | 141 µM/kg |
| Cc1ccc2oc(N(N)CCC#N)nc2c1 | 83 µM/kg |
| Cc1cc2oc(N(N)CCC#N)nc2cc1Cl | 36 µM/kg |
| C/C=N\N(CCC#N)c1nc2ccccc2o1 | 625 µM/kg |
| N#CCCN(N)c1nc2cc3ccccc3cc2o1 | 306 µM/kg |
| N#CCCN(N)c1nc2ccccc2s1 | 128 µM/kg |
| CCNN(CCC#N)c1nc2ccccc2o1 | 196 µM/kg |
| CC(CC#N)N(N)c1nc2ccccc2o1 (stereo not given) | 245 µM/kg |
| C[C@]12CCC(=O)C=C1CC[C@@H]1[C@@H]2[C@@H](O)C[C@@]2(C)[C@H]1CC[C@]2(O)C(=O)CO [HYDROCORTISONE] | 33 µM/kg |
| NN(CCc1ccccc1)c1nc2ccccc2o1 | 962 µM/kg |
| NN(CCN1CCOCC1)c1nc2ccccc2o1 | 825 µM/kg |
| Cc1cccc2nc(N(N)CCC#N)oc12 | 250 µM/kg |
| NN(CCOc1ccc(F)cc1)c1nc2ccccc2o1 | 800 µM/kg |
| Cc1cc(C)c2oc(N(N)CCC#N)nc2c1C | 115 µM/kg |
| N#CCCN(N)c1nc2cc(Cl)ccc2o1 | 177 µM/kg |
| COc1cc2nc(N(N)CCC#N)oc2cc1OC | 650 µM/kg |
| COC(=O)NN(CCC#N)c1nc2ccccc2o1 | 695 µM/kg |
| N#CCCN(N)C1=NS(=O)(=O)c2ccccc21 | 643 µM/kg |
| N#CCCN(N)c1nc2cccc(Cl)c2o1 | 275 µM/kg |

| Compound | ED40 |
| --- | --- |
| N#CCCN(N)c1cnccn1 | 760 µM/kg |
| N#CCCN(N)C1=Nc2ccccc2C1 | 265 µM/kg |
| CSCCN(N)c1nc2ccccc2o1 | 913 µM/kg |
| CSc1ccc2oc(N(N)CCC#N)nc2c1 | 399 µM/kg |
| N#CCCN(N)c1nc(-c2ccccc2)co1 | 119 µM/kg |
| COCCN(N)c1nc2cc(Cl)ccc2o1 | 136 µM/kg |
| Cn1c(N(N)CCC#N)nc2ccccc21 | 349 µM/kg |
| COC(=O)CCN(N)c1nc2ccccc2o1 | 1208 µM/kg |
| COCCN(N)c1nc2cc(C)ccc2o1 | 127 µM/kg |
| COc1ccc2nc(N(N)CCC#N)oc2c1 | 388 µM/kg |
| C[S+]([O-])c1ccc2oc(N(N)CCC#N)nc2c1 (stereo not given) | 607 µM/kg |
| CCN(N)c1nc2ccccc2o1 | 254 µM/kg |
| CCOCCN(N)c1nc2cc(OC)ccc2o1 | 149 µM/kg |
| NN(CCO)c1nc2ccccc2o1 | 1247 µM/kg |
| NN(CCOc1ccccc1)c1nc2ccccc2o1 | 457 µM/kg |
| CS(=O)(=O)c1ccc2oc(N(N)CCC#N)nc2c1 | 407 µM/kg |
| C=NN(CCC#N)c1nc2ccccc2o1 | 845 µM/kg |
| COc1ccc2oc(N(CCC#N)NC=O)nc2c1 | 200 µM/kg |
| N#CCCN(N)C1Cc2ccccc2C1 | 565 µM/kg |
| COCCN(N)c1nc2cc(C(F)(F)F)ccc2o1 | 47 µM/kg |
| Cc1cc(Cl)cc2nc(N(N)CCC#N)oc12 | 191 µM/kg |

| Compound | ED40 |
| --- | --- |
| CC(=O)NN(CCC#N)c1nc2ccccc2o1 | 402 µM/kg |
| Cc1ccc2nc(N(N)CCC#N)oc2c1 | 216 µM/kg |
| N#CCCNc1nc2ccccc2o1 | 1302 µM/kg |
| N#CCCSc1nc2ccccc2o1 | 1268 µM/kg |
| N#CCCN(NC=O)c1nc2cc(C(F)(F)F)ccc2o1 | 87 µM/kg |
| COCCN(N)c1nc2cc(C#N)ccc2o1 | 181 µM/kg |
| CC(C)(C)c1ccc2oc(N(N)CCC#N)nc2c1 | 345 µM/kg |
| N#CCCN(N)c1nc2c(ccc3ccccc32)o1 | 346 µM/kg |
| Cc1cccc2oc(N(N)CCC#N)nc12 | 356 µM/kg |
| Cc1cc2nc(N(N)CCC#N)oc2cc1C | 413 µM/kg |
| N#CCCN(N)c1nc2ccccc2o1 | 84 µM/kg |
| CS(=O)(=O)CCN(N)c1nc2ccccc2o1 | 278 µM/kg |
| Cc1nc(N(N)CCC#N)oc1C | 519 µM/kg |
| CC(C#N)CN(N)c1nc2ccccc2o1 (stereo not given) | 210 µM/kg |
| NN(CCc1ccccn1)c1nc2ccccc2o1 | 258 µM/kg |
| N#CCCN(N)c1ncc(-c2ccccc2)cn1 | 121 µM/kg |
| Cc1cc(C)c2oc(N(N)CCC#N)nc2c1 | 161 µM/kg |
| N#CCCN(N)c1nc(-c2ccccc2)c(-c2ccccc2)o1 | 332 µM/kg |

Species: Rattus norvegicus
Assay: Inhibition of pleural reverse passive Arthus reactions (RPAR) in rat (exudate volume)
Assay type: functional
Procedure, shortened: as §1

| Compound | ED50 |
| --- | --- |
| N#CCCN(N)c1nc2cc(C(F)(F)F)ccc2o1 | 70 µmol/kg |
| COc1ccc2oc(N(N)CCC#N)nc2c1 | 155 µmol/kg |
| Cc1ccc2oc(N(N)CCC#N)nc2c1 | 148 µmol/kg |
| C[C@]12CCC(=O)C=C1CC[C@@H]1[C@@H]2[C@@H](O)C[C@@]2(C)[C@H]1CC[C@]2(O)C(=O)CO [HYDROCORTISONE] | 38 µmol/kg |
| N#CCCN(N)c1nc2ccccc2o1 | 238 µmol/kg |

Tested on: Rattus norvegicus
Assay: In vivo inhibition of rat dermal passive revers arthus reaction following p.o. administration; Inactive.
Assay type: functional, organism-based

| Compound | ED40 |
| --- | --- |
| N#CCCN(NC(N)=O)c1nc2ccccc2o1 | inactive |
| CNC(=O)NN(CCC#N)c1nc2ccccc2o1 | inactive |
| N#CCCN(N)c1nc2cc(OCc3ccccc3)ccc2o1 | inactive |
| N#CCCN(N)c1nc2cc(C(=O)c3ccccc3)ccc2o1 | inactive |
| COC(=O)N(CCC#N)c1nc2ccccc2o1 | inactive |
| N#CCCC(N)c1nc2ccccc2o1 (stereo not given) | inactive |
| CC(C)S(=O)(=O)n1c(N(N)CCC#N)nc2ccccc21 | inactive |
| N#CCC(=O)N(N)c1nc2ccccc2o1 | inactive |
| C/N=C(\S)NN(CCC#N)c1nc2ccccc2o1 | inactive |
| CCOC(=O)c1ccc2oc(N(N)CCC#N)nc2c1 | inactive |
| N#CCCN(C=O)c1nc2ccccc2o1 | inactive |
| CN(C)S(=O)(=O)n1c(N(N)CCC#N)nc2ccccc21 | inactive |
| N#CCCN(NC(=O)NC1CCCCC1)c1nc2ccccc2o1 | inactive |
| N#CCCN(N)c1nc2cc(Oc3ccccc3)ccc2o1 | inactive |
| N#CCCN(N)c1nc2cc(-c3ccccc3)ccc2o1 | inactive |
| CC(=O)N(CCC#N)c1nc2ccccc2o1 | inactive |
| NN(CCSc1ccccc1)c1nc2ccccc2o1 | inactive |
| NN(CCS(=O)(=O)c1ccccc1)c1nc2ccccc2o1 | inactive |
| CS(=O)(=O)NN(CCC#N)c1nc2ccccc2o1 | inactive |
| NN(CCC(=O)O)c1nc2ccccc2o1 | inactive |

Tested on: Rattus norvegicus
Assay: Inhibition of pleural reverse passive Arthus reactions (exudate white blood cells (WBC)); No significant inhibition at 56 umol/kg (Inactive)
Assay type: functional, organism-based
Procedure, shortened: as §1

| Compound | ED50 |
| --- | --- |
| COc1ccc2c(c1)c(CC(=O)O)c(C)n2C(=O)c1ccc(Cl)cc1 [INDOMETHACIN] | inactive |

Species: Rattus norvegicus
Assay: Effect in rat pleural Carrageenan test (exudate volume)
Assay type: functional

| Compound | ED50 |
| --- | --- |
| C[C@]12CCC(=O)C=C1CC[C@@H]1[C@@H]2[C@@H](O)C[C@@]2(C)[C@H]1CC[C@]2(O)C(=O)CO [HYDROCORTISONE] | 12 µmol/kg |
| COc1ccc2c(c1)c(CC(=O)O)c(C)n2C(=O)c1ccc(Cl)cc1 [INDOMETHACIN] | 1.1 µmol/kg |
| N#CCCN(N)c1nc2ccccc2o1 | 105 µmol/kg |

Tested on: Rattus norvegicus
Assay: Effective dose of compound for 40% inhibition of rat dermal reverse passive Arthus reaction (RPAR) on peroral administration; No significant inhibition at 56 umol/kg (Inactive)
Assay type: functional, organism-based
Procedure, shortened: as §2

| Compound | ED40 |
| --- | --- |
| COc1ccc2c(c1)c(CC(=O)O)c(C)n2C(=O)c1ccc(Cl)cc1 [INDOMETHACIN] | inactive |
